# According to ChEMBL document CHEMBL1126653, “Structure-function studies of amphiphilic antibacterial peptides” (1993):
# Peptide text beside a SMILES is read from it.
# What was measured:
# [1] = test system: Staphylococcus aureus; assay: Compound tested for the activity against Staphylococcus aureus strain 8; format: functional
# Outline: (§1)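 Microbroth dilution in Tryptic Soy Broth; inoculum 5×10^5 CFU/mL; plates incubated at 37 °C for 18-20 h; value reported as minimal inhibitory concentration (µg/mL).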
# [2] = test system: Pseudomonas aeruginosa; assay: Compound tested for the antimicrobial activity against Pseudomonas aeruginosa strain 11; format: functional; outline: as §1
# [3] = test system: Pseudomonas aeruginosa; assay: Compound tested for in vitro susceptibility against ATCC strain 27853 of Pseudomonas aeruginosa; format: functional; conditions: ATCC 27853; outline: as §1
# [4] = test system: Acinetobacter calcoaceticus subsp. anitratus; assay: Compound tested for the antimicrobial activity against Acinetobacter anitratus; format: functional
# Outline: (§2)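 MIC by microbroth dilution in Tryptic Soy Broth; inoculum 5×10^5 CFU/mL; plates incubated 18-20 h at 37 °C; assay pH approximately 7.4.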
# [5] = test system: Staphylococcus aureus; assay: Compound tested for the activity against Staphylococcus aureus strain 4; format: functional; outline: as §1
# [6] = test system: Enterobacter cloacae; assay: Compound tested for the antimicrobial activity against Enterobacter cloacae ROS; format: functional, enterobacter cloacaeros; outline: as §2
# [7] = test system: Pseudomonas aeruginosa; assay: Compound tested for the antimicrobial activity against Pseudomonas aeruginosa strain 10; format: functional; outline: as §1
# [8] = test system: Staphylococcus aureus; assay: Compound tested for the activity against Staphylococcus aureus strain 9; format: functional; outline: as §1
# [9] = test system: Pseudomonas aeruginosa; assay: Compound tested for the antimicrobial activity against Pseudomonas aeruginosa strain 4; format: functional; outline: as §1
# [10] = Hemolytic activity towards human erythrocytes is evaluated for magainin 2 at peptide concentration of 50 µg/mL; format: functional
# Outline: (§3)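 Washed human erythrocytes from healthy volunteers (3 mL packed cells, PBS pH 7.4 washes, diluted to 20 mL) exposed to peptide in PBS at 25-200 µg/mL, 30 min at 37 °C; supernatant absorbance at 576 nm after centrifugation; 0.1% Triton X-100 taken as 100% hemolysis; duplicates.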
# [11] = test system: Proteus mirabilis; assay: Compound tested for the antimicrobial activity against Proteus mirabilis; format: functional; outline: as §1
# [12] = test system: Shigella flexneri; assay: Compound tested for the antimicrobial activity against Shigella flexneri; format: functional; outline: as §2
# [13] = test system: Klebsiella pneumoniae; assay: Compound tested for the antimicrobial activity against Klebsiella pneumoniae; format: functional; outline: as §2
# [14] = test system: Staphylococcus aureus; assay: Compound tested for the activity against Staphylococcus aureus strain 6; format: functional; outline: as §1
# [15] = test system: Staphylococcus aureus; assay: Compound tested for the activity against Staphylococcus aureus strain 2; format: functional; outline: as §1
# [16] = test system: Enterobacter cloacae; assay: Compound tested for the antimicrobial activity against Enterobacter cloacae; format: functional; outline: as §1
# [17] = test system: Pseudomonas aeruginosa; assay: Compound tested for the antimicrobial activity against Pseudomonas aeruginosa strain ATCC 25916; format: functional; outline: as §1
# [18] = test system: Staphylococcus aureus; assay: Compound tested for the activity against Staphylococcus aureus strain 1; format: functional; outline: as §1
# [19] = test system: Pseudomonas aeruginosa; assay: Compound tested for the antimicrobial activity against Pseudomonas aeruginosa strain 3; format: functional; outline: as §1
# [20] = test system: Staphylococcus aureus; assay: Compound tested for the activity against Staphylococcus aureus strain 5; format: functional; outline: as §1
# [21] = Hemolytic activity towards human erythrocytes is evaluated for magainin 2 at peptide concentration of 25 ug/mL; format: functional; outline: as §3
# [22] = test system: Pseudomonas aeruginosa; assay: Compound tested for the antimicrobial activity against Pseudomonas aeruginosa strain 8; format: functional; outline: as §1
# [23] = test system: Staphylococcus aureus; assay: Compound tested for the activity against Staphylococcus aureus strain 11; format: functional; outline: as §1
# [24] = test system: Pseudomonas aeruginosa; assay: Compound tested for the antimicrobial activity against Pseudomonas aeruginosa strain 1; format: functional; outline: as §1
# [25] = Hemolytic activity towards human erythrocytes is evaluated for magainin 2 at peptide concentration of 100 µg/mL; format: functional; outline: as §3
# [26] = test system: Pseudomonas aeruginosa; assay: Compound tested for the antimicrobial activity against Pseudomonas aeruginosa strain 9; format: functional; outline: as §1
# [27] = test system: Salmonella enterica subsp. enterica serovar Anatum; assay: Compound tested for the antimicrobial activity against S. a natum; format: functional, salmoneila anatum; outline: as §1
# [28] = Hemolytic activity towards human erythrocytes is evaluated for magainin 2 at peptide concentration of 200 µg/mL; format: functional; outline: as §3
# [29] = test system: Pseudomonas aeruginosa; assay: Compound tested for the antimicrobial activity against Pseudomonas aeruginosa strain 2; format: functional; outline: as §1
# [30] = test system: Staphylococcus aureus; assay: Compound tested for the activity against Staphylococcus aureus strain 10; format: functional; outline: as §1
# [31] = test system: Staphylococcus aureus; assay: Compound tested for the activity against Staphylococcus aureus strain ATCC 28953; format: functional; outline: as §1
# [32] = test system: Escherichia coli; assay: Compound tested for in vitro susceptibility against ATCC strain 25922 of Escherichia coli; format: functional; conditions: ATCC25922; outline: as §1
# [33] = test system: Pseudomonas aeruginosa; assay: Compound tested for the antimicrobial activity against Pseudomonas aeruginosa strain 6; format: functional; outline: as §1
# [34] = test system: Pseudomonas aeruginosa; assay: Compound tested for the antimicrobial activity against Pseudomonas aeruginosa strain 5; format: functional; outline: as §1
# [35] = test system: Pseudomonas aeruginosa; assay: Compound tested for the antimicrobial activity against Pseudomonas aeruginosa strain 7; format: functional; outline: as §1
# [36] = test system: Staphylococcus aureus; assay: Compound tested for the activity against Staphylococcus aureus strain 7; format: functional; outline: as §1
# [37] = test system: Staphylococcus aureus; assay: Compound tested for in vitro susceptibility against ATCC strain 29213 of Staphylococcus aureus; format: functional; outline: as §1
# [38] = test system: Staphylococcus aureus; assay: Compound tested for the activity against Staphylococcus aureus strain 3; format: functional; outline: as §1
# [39] = test system: Staphylococcus aureus; assay: Compound tested for the activity against strain of Staphylococcus aureus ATCC 28953; format: functional; outline: as §1
SMILES,MIC [1],MIC [2],MIC [3],MIC [5],MIC [7],MIC [8],MIC [9],Hemolysis [10],MIC [14],MIC [15],MIC [17],MIC [18],MIC [19],MIC [20],Hemolysis [21],MIC [22],MIC [23],MIC [24],Hemolysis [25],MIC [26],further results
CC(C)C[C@H](NC(=O)[C@H](C)NC(=O)[C@H](CCCCN)NC(=O)[C@H](C)NC(=O)[C@H](CC(C)C)NC(=O)[C@H](CCCCN)NC(=O)[C@H](C)NC(=O)[C@H](CC(C)C)NC(=O)[C@H](CCCCN)NC(=O)[C@H](C)NC(=O)[C@H](CC(C)C)NC(=O)[C@H](CCCCN)NC(=O)[C@H](CCCCN)NC(=O)[C@H](C)NC(=O)[C@H](CC(C)C)NC(=O)[C@@H](N)CCCCN)C(=O)O (H-KLAKKLAKLAKLAKAL-OH),> 100 µg/mL,6.25 µg/mL,3.12 µg/mL,> 100 µg/mL,> 100 µg/mL,> 100 µg/mL,3.12 µg/mL,1%,> 100 µg/mL,> 100 µg/mL,6.25 µg/mL,> 100 µg/mL,3.12 µg/mL,> 100 µg/mL,1%,50 µg/mL,> 100 µg/mL,3.12 µg/mL,1%,> 100 µg/mL,MIC [4]: 3.12 µg/mL; MIC [6]: 12.5 µg/mL; MIC [11]: > 100 µg/mL; MIC [12]: 25 µg/mL; MIC [13]: 12.5 µg/mL; MIC [16]: 3.12 µg/mL; MIC [27]: 25 µg/mL; Hemolysis [28]: 2%; MIC [29]: 6.25 µg/mL; MIC [30]: > 100 µg/mL; MIC [31]: > 100 µg/mL; MIC [32]: 6.25 µg/mL; MIC [33]: > 100 µg/mL; MIC [34]: 6.25 µg/mL; MIC [35]: 6.25 µg/mL; MIC [36]: > 100 µg/mL; MIC [37]: 12.5 µg/mL; MIC [38]: > 100 µg/mL
CC(C)C[C@H](NC(=O)[C@H](Cc1c[nH]c2ccccc12)NC(=O)[C@H](CCCCN)NC(=O)[C@H](CCCCN)NC(=O)[C@@H](N)Cc1c[nH]c2ccccc12)C(=O)N[C@@H](Cc1c[nH]c2ccccc12)C(=O)N[C@@H](C)C(=O)N[C@@H](CCCCN)C(=O)N[C@@H](Cc1c[nH]c2ccccc12)C(=O)O (H-WKKWLWAKW-OH),50 µg/mL,50 µg/mL,12.5 µg/mL,50 µg/mL,> 100 µg/mL,50 µg/mL,50 µg/mL,1%,50 µg/mL,25 µg/mL,50 µg/mL,50 µg/mL,50 µg/mL,50 µg/mL,1%,50 µg/mL,50 µg/mL,50 µg/mL,4%,> 100 µg/mL,Hemolysis [28]: 5%; MIC [29]: 12.5 µg/mL; MIC [30]: 50 µg/mL; MIC [39]: > 100 µg/mL; MIC [32]: 50 µg/mL; MIC [33]: > 100 µg/mL; MIC [34]: 50 µg/mL; MIC [35]: 50 µg/mL; MIC [36]: 25 µg/mL; MIC [37]: 25 µg/mL; MIC [38]: > 100 µg/mL
